These results are taken from ChEMBL document CHEMBL1153867, “Synthesis, biological evaluation and SAR of sulfonamide 4-methoxychalcone derivatives with potential antileishmanial activity” (Eur J Med Chem, 2009).

The subject of assay [1] is Trypanosoma cruzi. The experiment in a line: Antitrypanosomal activity against Trypanosoma cruzi Y epimastigotes at 500 uM after 72 hrs. It counts as functional, organism-based.
For assay [2], the system named is Leishmania braziliensis. In words: Antileishmanial activity against Leishmania braziliensis MHOM/BR/75/M2904 promastigotes after 72 hrs. The assay is classed as functional, organism-based. To be noted: MHOM/BR/75/M2904, 72 h. An outline of the steps:
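Exponential-phase promastigotes at 10×10^6/ml in Schneider's medium with 5% FBS were incubated 72 h at 28 °C with compound dilutions from 100 to 1.6. Amphotericin B (31.25–1000 nM) was the positive control and 1% DMSO the negative control. Live parasites were counted in a Neubauer chamber. IC50 came from linear regression, mean ± standard error of three independent triplicate experiments.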

Assay [3] relates to Trypanosoma cruzi. In words: Antitrypanosomal activity against Trypanosoma cruzi epimastigotes at 500 uM after 72 hrs.
In assay [4] the test system is Leishmania braziliensis. The experiment in a line: Antileishmanial activity against Leishmania braziliensis MHOM/BR/75/M2904 amastigotes assessed as reduction in intracellular amastigote after 48 hrs. It counts as functional, organism-based. The method, boiled down: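 L. braziliensis axenic amastigotes were made by differentiating stationary-phase promastigotes in Schneider medium with 20% FBS, pH 6.3, at 34 °C for 72 h. J774.A1 cells were infected at 10:1 parasite:cell overnight at 34 °C in RPMI with 20% FBS. Cells were exposed to 1–100 compound for 48 h at 34 °C/5% CO2, Giemsa-stained, and 200 cells counted. Percent inhibition above 25% counted as significant.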

The structures appear in SMILES notation. Calls of active or inactive are those of the source. The rule behind the calls is not given here.

On to `COc1ccc(NS(=O)(=O)c2cc(/C=C/C(=O)c3ccccc3)ccc2OC)cc1`, for which the outcome in assay [1] and in assay [3] was inactive. Further, 7.5 µM corresponded to half-maximal inhibition in assay [2] (IC50).
In the case of `COc1ccc(/C=C/C(=O)c2ccccc2)cc1S(=O)(=O)Nc1ccccc1`, the result in assay [1] and in assay [3] was inactive. In addition, the midpoint of inhibition in assay [2], the IC50, lay at 69 µM.
On to `COc1ccc(/C=C/C(=O)c2ccccc2)cc1S(=O)(=O)N(C)C`, for which the outcome in assay [1] and in assay [3] was inactive. Besides, in assay [2], the IC50 (usually the concentration that inhibits the measured activity by half) was 8.6 µM.
For `COc1ccc(/C=C/C(=O)c2ccccc2)cc1S(=O)(=O)N1CCOCC1`, the result in assay [1] and in assay [3] was inactive. For the same molecule, the IC50 in assay [2] came out at 5.9 µM.
`COc1ccc(/C=C/C(=O)c2ccccc2)cc1S(=O)(=O)N1CCCC1`: the result in assay [1] and in assay [3] was inactive. In addition, in assay [2], half-maximal inhibition (IC50) was put at 13 µM.
As to `CCN(CC)S(=O)(=O)c1cc(/C=C/C(=O)c2ccccc2)ccc1OC`, the outcome in assay [1] and in assay [3] was inactive. Also, in assay [2], the IC50 worked out at 5.6 µM.
On to `COc1ccc(/C=C/C(=O)c2ccccc2)cc1S(=O)(=O)NCc1ccccc1`, for which the result in assay [1] and in assay [3] was inactive. In addition, the IC50 in assay [2] came to 3.5 µM. In assay [4], the outcome was Active.
For the molecule `COc1ccc(/C=C/C(=O)c2ccccc2)cc1S(=O)(=O)Nc1ccc(Cl)c(Cl)c1`, the result in assay [1] and in assay [3] was inactive. In assay [2], this molecule came in with an IC50 of 8.1 µM.
Regarding `COc1ccc(/C=C/C(=O)c2ccccc2)cc1S(=O)(=O)Nc1ccc(Cl)cc1`, the result in assay [1] and in assay [3] was inactive. Moreover, the IC50 in assay [2] amounted to 4.6 µM.
`C[C@@H]1[C@H](O)[C@@H](C)/C=C/C=C/C=C/C=C/C=C/C=C/C=C/[C@H](O[C@@H]2O[C@H](C)[C@@H](O)[C@H](N)[C@@H]2O)C[C@@H]2O[C@](O)(C[C@@H](O)C[C@@H](O)[C@H](O)CC[C@@H](O)C[C@@H](O)CC(=O)O[C@H]1C)C[C@H](O)[C@H]2C(=O)O` [AMPHOTERICIN B]: the IC50 in assay [2] was 0.3 µM.
Still for that read-out and setting: in the case of `COc1ccc(/C=C/C(=O)c2ccccc2)cc1` [4-METHOXY CHALCONE] it was 16.6 µM; in that of `N=C(N)c1ccc(OCCCCCOc2ccc(C(=N)N)cc2)cc1`, 19.6 µM.
